Screening data (PubChem)
Most compounds without a hit are left out; they make up all but 3.8% or so of the library.
hERG rescue: hERG rescue from dofetilide block, primary screen, cell-based, CHO-hERG, FluxOR thallium flux, dofetilide IC70 | hit rate 0.51% among 310,000 | Voltage-gated inwardly rectifying potassium channel KCNH2 (Homo sapiens), Q12809 | dofetilide IC70 present | activation (rescue from dofetilide block), less the hit threshold, % at 10 µM;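 active = activation above the mean of controls blocked by dofetilide plus 5 SD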;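 also: thallium influx through hERG after potassium depolarization seen as dye fluorescence rise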
KCNQ1 pot: potentiators or activators of KCNQ1 channel, primary screen, cell-based, thallium flux, high-throughput; B-score at 10 µM; Potassium voltage-gated channel subfamily KQT member 1 (Homo sapiens), P51787; hit rate 0.35% among 310,000; CHO-K1 KCNQ1, thallium flux FluxOR fluorescence; hits give high values;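 active = fluorescence ratio B-score, a plate-corrected score, at least three library SD, with initial intensity B-score within 5 SD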
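Assay system: stable KCNQ1 CHO-K1 line; medium: assay buffer, equal DMSO in all wells; timing: 90 min dye loading and 20 min compound exposure, both at room temperature; technique: kinetic FluxOR thallium fluorescence, 10-s 1-Hz baseline, 110-s post-stimulus read; read-out basis: B score of baseline-normalized fluorescence ratio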
Kir21 block: inhibitors of mouse Kir2.1 inward-rectifier potassium channel | B-score at 10 µM | Inward rectifier potassium channel 2 (Mus musculus), P35561 | hit rate 0.85% among 310,000 | HEK293-Kir2.1, FluxOR thallium flux fluorescence; hits give low values;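 active = fluorescence ratio B-score at or below minus 3 SD of library scores, with starting-brightness B-score within 2 SD, cut at about -4.2 in these data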;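 also: channel flux triggered by added potassium and thallium sulfate stimulus; B-score of peak minus minimum fluorescence over baseline after thallium stimulus; more negative B-score means stronger Kir2.1 block with less thallium influx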
KCNK9 inh: KCNK9 potassium channel inhibitors, primary screen, HEK293 cells, thallium flux. B-score at 10 µM. hit rate 1.2% among 310,000. FluxOR thallium flux fluorescence; hits give low values. AID 488922, 2010. Potassium channel subfamily K member 9 (Homo sapiens), Q9NPC2;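 active = ratio B-score over 3 SD below the library mean, with starting fluorescence within 5 SD of its mean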;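 also: negative B-score means less thallium flux so channel inhibition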
Target sequence (Q9NPC2 whole entry, looked up): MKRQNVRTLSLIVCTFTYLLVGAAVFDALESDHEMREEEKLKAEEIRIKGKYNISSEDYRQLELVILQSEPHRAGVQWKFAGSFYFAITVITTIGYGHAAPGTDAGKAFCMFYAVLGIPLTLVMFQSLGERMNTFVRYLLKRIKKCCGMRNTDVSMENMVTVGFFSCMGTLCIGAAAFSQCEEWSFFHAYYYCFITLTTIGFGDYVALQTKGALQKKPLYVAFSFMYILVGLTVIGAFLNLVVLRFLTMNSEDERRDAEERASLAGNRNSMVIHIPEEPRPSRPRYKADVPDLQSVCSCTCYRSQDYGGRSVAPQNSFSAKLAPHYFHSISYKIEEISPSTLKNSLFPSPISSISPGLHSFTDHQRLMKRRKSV
KCNQ1 inh: inhibitors of human KCNQ1 channel, primary screen, cell-based, thallium flux, high-throughput; Potassium voltage-gated channel subfamily KQT member 1 (Homo sapiens), P51787; CHO-K1 KCNQ1, FluxOR thallium flux fluorescence; hits give high values; B-score at 10 µM; hit rate 1.3% among 310,000; AID 2642, 2010;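 active = compounds whose thallium flux B-score, printed positive for inhibition, exceeds three library SD while starting fluorescence stays within three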;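 also: channel opened by potassium depolarization with thallium stimulus after 20 min compound exposure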
KCNK3 block: human KCNK3 channel inhibitors, primary screen, CHO cells, FluxOR thallium flux, B-score; Potassium channel subfamily K member 3 (Homo sapiens), O14649; FluxOR fluorescence; hits give low values; B-score at 10 µM; hit rate 0.84% among 340,000; AID 602410, 2012;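 active = B-score under library mean minus 4 SD, starting fluorescence ratio at most library mean plus 5 SD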;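 also: more negative B-score means stronger inhibition of thallium flux through KCNK3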
KCNK9 block conf: KCNK9 potassium channel inhibitors, confirmation, HEK293 cells, thallium flux, duplicate | shares compounds with KCNK9 inh | FluxOR thallium flux fluorescence | inhibition, % at 10 µM | hit rate 43% among 4,900;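 active = thallium signal inhibited by more than 5 SD of the compound-free buffer control wells, on both duplicate plates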
Kir2-1 spec: mouse Kir2.1 channel inhibition, confirmation, selectivity assay for KCNK9 modulator project, cell-based, HEK293, thallium flux. shares compounds with KCNK9 inh. Kir2.1 cells, FluxOR thallium flux fluorescence. inhibition, % at 10 µM. hit rate 4% among 4,900;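 active = thallium signal drop more than 5 SD beyond the mean of the no-compound control wells, seen in both duplicate plates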;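 also: signal is fluorescence rise after thallium addition divided by baseline fluorescence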
KCNK9 uninduced: thallium flux in non-induced HEK293 cells, confirmation, counter-screen for KCNK9 inhibitor project, cell-based, second counter screen, non-induced KCNK9-HEK293 | FluxOR thallium flux | AID 492997, 2010 | hit rate 40% among 4,900 | shares compounds with KCNK9 inh | inhibition, % at 10 µM;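 active = thallium signal drop beyond 5 SD of the untreated control mean, on both duplicate plates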
Each line names hits and unclear results; the compound was inactive in the other large screens (follow-up assays come after a bar, where shown).

O=C(O)Cn1nnc(-c2ccc(OCc3ccccc3Cl)cc2)n1	none
CCOc1c(Cl)cc(CNCC(C)C)cc1OC	none
CCN(CC)CCCN(C(=O)c1ccco1)c1nc(-c2ccc(C)cc2)cs1	none
CCOc1ccc(NS(=O)(=O)c2ccc(C(=O)N3CCCCCC3)cc2)cc1	none | KCNK9 block conf inactive | Kir2-1 spec inactive | KCNK9 uninduced inactive
CCOC(=O)c1c(NC(=O)CSc2nnc(-c3cccnc3)o2)sc2c1CCC2	none
O=C(O)C1=C[C@@H](C2CCCCC2)C[C@@H](OCc2ccc(CO)cc2)O1	none
COc1ccc(N2CCN(C(=S)NC(C)c3ccccc3)CC2)cc1 (stereo not given)	none
CC1=NOC(=O)/C1=C\c1ccc(-c2cc(Cl)ccc2Cl)o1	none | KCNK9 block conf inactive | Kir2-1 spec inactive | KCNK9 uninduced inactive
Cc1cccc(C)c1-n1nnnc1SCSc1nnnn1-c1c(C)cccc1C	KCNK9 inh -13 | KCNK9 block conf inactive | Kir2-1 spec inactive | KCNK9 uninduced 35%
CC1CCN(c2ccccc2NC(=S)NC(=O)C(C)(C)C)CC1	KCNK9 inh -10.5 | KCNK9 block conf 42.0% | Kir2-1 spec inactive | KCNK9 uninduced 33.0%
O=C(NCC(c1ccco1)N1CCc2ccccc21)C(=O)Nc1ccc(F)cc1F (stereo not given)	KCNK9 inh -13.6 | KCNK9 block conf 32.5% | Kir2-1 spec inactive | KCNK9 uninduced 27.0%
CC(NC(=O)c1cc2cc(Br)ccc2oc1=N)c1ccccc1 (stereo not given)	none | KCNK9 block conf inactive | Kir2-1 spec inactive | KCNK9 uninduced inactive
CCOc1ccc(OCC)c(Nc2cc(C)nc3ncnn23)c1	none | KCNK9 block conf inactive | Kir2-1 spec inactive | KCNK9 uninduced 24%
CN(C)C=NC(=O)/C(C#N)=C/c1ccccc1	none
COc1ccccc1C1CCN(C(=O)C2CCCCC2)CC1	none
COc1ccc(-c2sc3ccc(OC)cc3c2-c2ccc(OC)nc2)cc1	none (no result: hERG rescue, KCNQ1 pot, Kir21 block, KCNK9 inh, KCNQ1 inh)
Cc1sc2ncnc(N3CCC(C(=O)NNC(=O)COc4ccc(Cl)cc4)CC3)c2c1C	none (no result: hERG rescue, KCNQ1 pot, Kir21 block, KCNK9 inh, KCNQ1 inh)
Cc1ccc(Cl)cc1Nc1nc(-c2sc(NC(=O)C(C)(C)C)nc2C)cs1	KCNK9 inh -13.4 | KCNK9 block conf 56.5% | Kir2-1 spec inactive | KCNK9 uninduced inactive
Fc1ccccc1NC(=S)N(CCCN1CCOCC1)Cc1cccnc1	none
C/C(=N\NC(=O)COc1ccc(C(C)(C)C)cc1)c1cc2ccccc2o1	none | KCNK9 block conf inactive | Kir2-1 spec inactive | KCNK9 uninduced inactive
COC(=O)CSc1nc2c(c(-c3ccco3)c1C#N)CCCC2	none
Cc1c2c(nc3ccccc13)CC(C)(C)CC2=O	none
O=C(NCc1ccccc1)c1onc(CSc2ccccn2)c1C(=O)NCc1ccccc1	none | KCNK9 block conf inactive | Kir2-1 spec inactive | KCNK9 uninduced inactive
O=C(NC(=S)NC1C2CC3CC(C2)CC1C3)C12CC3CC(CC(C3)C1)C2 (stereo not given)	none | KCNK9 block conf inactive | Kir2-1 spec inactive | KCNK9 uninduced inactive
